Measured values published in ChEMBL document CHEMBL4627348, “Synthesis of (1,3,4-thiadiazol-2-yl)-acrylamide derivatives as potential antitumor agents against acute leukemia cells” (Bioorg Med Chem Lett, 2020).
Calls of active or inactive are those of the source. No cut-off for these calls is given here.

Key:
RS4-11 [1] = assay: Induction of mitochondrial membrane potential loss in human RS4:11 cells at 40 uM after 48 hrs by MitoSense Red staining based fluorescence assay; assay type: functional, cell-based
In short: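 RS4;11 cells exposed 48 h at 5–40 μM, DMSO as negative control. Stained with MitoSense Red and analysed by flow cytometry. Loss of mitochondrial membrane potential is read as a drop in Red2 fluorescence.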

RS4-11 [2] = assay: Induction of apoptosis in human RS4:11 cells assessed as increase in cleaved PARP protein expression at 2.5 to 40 uM after 48 hrs by Western blot analysis; assay type: functional, cell-based
In short: (§1)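 RS4;11 cells treated 48 h at concentrations from 2.5 to 40 μM, DMSO as negative control. Western blot for full-length PARP (116 kDa) and cleaved PARP (89 kDa), plus cleaved caspase-3 and cleaved caspase-9.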

RS4-11 [3] = assay: Antiproliferative activity against human RS4:11 cells assessed as growth inhibition at 20 uM after 48 hrs by CCK-8 assay relative to control; assay type: functional; settings: RS4-11, 48 h, read-out: GI
In short: (§2)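 Single-dose screen at 20 μM in RS4;11 (human ALL), HL-60 (human promyelocytic leukemia) and HEK293T (normal-cell model). Cells exposed 48 h, viability read by CCK-8, growth inhibition ratio expressed relative to control.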

RS4-11 [4] = assay: Induction of apoptosis in human RS4:11 cells assessed as PARP degradation at 2.5 to 40 uM after 48 hrs by Western blot analysis; assay type: functional, cell-based; in short: as §1
RS4-11 [5] = assay: Induction of apoptosis in human RS4:11 cells assessed as increase in cleaved caspase-3 protein expression after 48 hrs by Western blot analysis; assay type: functional, cell-based; in short: as §1
RS4-11 [6] = assay: Induction of apoptosis in human RS4:11 cells assessed as necrotic cells at 40 uM after 48 hrs by Annexin-V and 7-AAD staining based flow cytometric analysis (reference value: 0.67%); assay type: functional
RS4-11 [7] = assay: Induction of apoptosis in human RS4:11 cells assessed as early apoptotic cells at 40 uM after 48 hrs by Annexin-V and 7-AAD staining based flow cytometric analysis (reference value: 2.56%); assay type: functional
RS4-11 [8] = assay: Antiproliferative activity against human RS4:11 cells assessed as growth inhibition after 48 hrs by CCK-8 assay; assay type: functional, cell-based; settings: RS4-11, 48 h
RS4-11 [9] = assay: Induction of apoptosis in human RS4:11 cells assessed as viable cells at 40 uM after 48 hrs by Annexin-V and 7-AAD staining based flow cytometric analysis (reference value: 94.06%); assay type: functional; settings: RS4-11, 48 h, read-out: Activity
HL-60 [10] = assay: Antiproliferative activity against human HL60 cells assessed as growth inhibition at 20 uM after 48 hrs by CCK-8 assay relative to control; assay type: functional; settings: HL-60, 48 h, read-out: GI; in short: as §2
RS4-11 [11] = assay: Induction of apoptosis in human RS4:11 cells assessed as late apoptotic cells at 40 uM after 48 hrs by Annexin-V and 7-AAD staining based flow cytometric analysis (reference value: 2.71%); assay type: functional
HL-60 [12] = assay: Antiproliferative activity against human HL60 cells assessed as growth inhibition after 48 hrs by CCK-8 assay; assay type: functional, cell-based; settings: HL-60, 48 h
RS4-11 [13] = assay: Induction of apoptosis in human RS4:11 cells assessed as increase in cleaved PARP protein expression after 48 hrs by Western blot analysis; assay type: functional, cell-based; in short: as §1
[14] = Cytotoxicity against HEK293T cells assessed as growth inhibition at 20 uM after 48 hrs by CCK8 assay relative to control; assay type: cell-based, HEK-293T; settings: human, HEK293T cells; read-out: GI; in short: as §2
HEK-293T = assay: Cytotoxicity against human HEK293T cells assessed as growth inhibition after 48 hrs by CCK8 assay; assay type: cell-based
RS4-11 [15] = assay: Induction of apoptosis in human RS4:11 cells assessed as increase in cleaved caspase-9 protein expression after 48 hrs by Western blot analysis; assay type: functional, cell-based; in short: as §1
RS4-11 [16] = assay: Induction of apoptosis in human RS4:11 cells assessed as viable cells at 0.5 uM after 48 hrs by Annexin-V and 7-AAD staining based flow cytometric analysis (reference value: 94.06%); assay type: functional; settings: RS4-11, 48 h, read-out: Activity
RS4-11 [17] = assay: Induction of apoptosis in human RS4:11 cells assessed as early apoptotic cells at 0.5 uM after 48 hrs by Annexin-V and 7-AAD staining based flow cytometric analysis (reference value: 2.56%); assay type: functional
RS4-11 [18] = assay: Induction of apoptosis in human RS4:11 cells assessed as late apoptotic cells at 0.5 uM after 48 hrs by Annexin-V and 7-AAD staining based flow cytometric analysis (reference value: 2.71%); assay type: functional
HL-60 [19] = assay: Antiproliferative activity against human HL60 cells assessed as growth inhibition at 1 uM after 48 hrs by CCK-8 assay relative to control; assay type: functional; settings: HL-60, 48 h, read-out: GI
In short: (§3)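 Positive-control reference compound run at 1 μM alongside the 20 μM screen. CCK-8 viability after 48 h exposure, inhibition ratio relative to control.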

RS4-11 [20] = assay: Antiproliferative activity against human RS4:11 cells assessed as growth inhibition at 1 uM after 48 hrs by CCK-8 assay relative to control; assay type: functional; settings: RS4-11, 48 h, read-out: GI; in short: as §3
RS4-11 [21] = assay: Induction of apoptosis in human RS4:11 cells assessed as necrotic cells at 0.5 uM after 48 hrs by Annexin-V and 7-AAD staining based flow cytometric analysis (reference value: 0.67%); assay type: functional

Compound: COc1ccc(S(=O)(=O)Oc2ccccc2/C=C(\C#N)C(=O)Nc2nnc(Cc3ccc(F)cc3)s2)cc1
- Activity (RS4-11 [1]): Active
- Activity (RS4-11 [2]): Active
- inhibition of growth at 20 µM (RS4-11 [3]): 76%
- Activity (RS4-11 [4]): Active
- Activity (RS4-11 [5]): Dose-dependent effect
- Activity (RS4-11 [6]): 2.07%
- Activity (RS4-11 [7]): 5.88%
- IC50 (RS4-11 [8]): 1.21 µM
- viability at 40 µM (RS4-11 [9]): 30.2%
- inhibition of growth at 20 µM (HL-60 [10]): 100%
- Activity (RS4-11 [11]): 61.84%
- IC50 (HL-60 [12]): 4.05 µM
- Activity (RS4-11 [13]): Dose-dependent effect
- inhibition at 48 h, 20 µM [14]: 20%
- IC50 (HEK-293T): > 50 µM
- Activity (RS4-11 [15]): Dose-dependent effect

Compound: COc1ccc(S(=O)(=O)Oc2ccccc2/C=C(\C#N)C(=O)Nc2nnc(Cc3ccc(Cl)cc3)s2)cc1
- Activity (RS4-11 [1]): Active
- Activity (RS4-11 [2]): Active
- inhibition of growth at 20 µM (RS4-11 [3]): 77%
- Activity (RS4-11 [4]): Active
- Activity (RS4-11 [5]): Dose-dependent effect
- Activity (RS4-11 [6]): 2.68%
- Activity (RS4-11 [7]): 5%
- IC50 (RS4-11 [8]): 1.25 µM
- viability at 40 µM (RS4-11 [9]): 16.2%
- inhibition of growth at 20 µM (HL-60 [10]): 99%
- Activity (RS4-11 [11]): 76.08%
- IC50 (HL-60 [12]): 4.36 µM
- Activity (RS4-11 [13]): Dose-dependent effect
- inhibition at 48 h, 20 µM [14]: 26%
- IC50 (HEK-293T): > 50 µM
- Activity (RS4-11 [15]): Dose-dependent effect

Compound: COc1ccc(Cc2nnc(NC(=O)/C(C#N)=C/c3ccccc3OS(=O)(=O)c3ccc(OC)cc3)s2)cc1
- Activity (RS4-11 [1]): Active
- Activity (RS4-11 [2]): Active
- inhibition of growth at 20 µM (RS4-11 [3]): 78%
- Activity (RS4-11 [4]): Active
- Activity (RS4-11 [5]): Dose-dependent effect
- Activity (RS4-11 [6]): 2.58%
- Activity (RS4-11 [7]): 5.07%
- IC50 (RS4-11 [8]): 0.84 µM
- viability at 40 µM (RS4-11 [9]): 19.7%
- inhibition of growth at 20 µM (HL-60 [10]): 100%
- Activity (RS4-11 [11]): 72.63%
- IC50 (HL-60 [12]): 3.12 µM
- Activity (RS4-11 [13]): Dose-dependent effect
- inhibition at 48 h, 20 µM [14]: 30%
- IC50 (HEK-293T): > 50 µM
- Activity (RS4-11 [15]): Dose-dependent effect

Compound: CC1(C)CCC(CN2CCN(c3ccc(C(=O)NS(=O)(=O)c4ccc(NCC5CCOCC5)c([N+](=O)[O-])c4)c(Oc4cnc5[nH]ccc5c4)c3)CC2)=C(c2ccc(Cl)cc2)C1 [VENETOCLAX]
- viability at 0.5 µM (RS4-11 [16]): 2.71%
- Activity (RS4-11 [17]): 11.91%
- Activity (RS4-11 [18]): 83.27%
- inhibition of growth at 1 µM (HL-60 [19]): 98%
- inhibition of growth at 1 µM (RS4-11 [20]): 95%
- Activity (RS4-11 [21]): 2.11%
